Results: ChEMBL document CHEMBL1122709, “Synthesis and biological activity of a new class of cytotoxic agents: N-(3-oxoprop-1-enyl)-substituted pyrimidines and purines” (J Med Chem, 1984)

Experiments:
[1] = Compound was evaluated for its half-life when nucleophile was added in solution buffered at pH 7.2 in the presence of aminoethanol; assay type: ADME; details: buffered solution with added nucleophile (aminoethanol)
Procedure, shortened: (§1)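 Half-life of each compound measured in aqueous solution buffered at pH 7.2 with a nucleophile, glutathione or aminoethanol, added. Reaction followed kinetically as disappearance of the propenal.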

HeLa [2] = assay: Inhibition of HeLa cells growth (cytotoxicity); assay type: functional; details: Homo sapiens, read-out: ID50 (the source's name)
Procedure, shortened: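 HeLa cells in complete medium, grown to 1.7 × 10^5/mL (100 mL culture). Incubated 16 h with varying concentrations of inhibitor, then growth inhibition assessed.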

HeLa [3] = assay: Inhibition of macromolecular synthesis in HeLa cells assayed by the incorporation of radioactive leucine into protein; assay type: functional, cell-based; details: Homo sapiens
Procedure, shortened: (§2)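 HeLa S3 suspension culture in MEM with 5% fetal calf serum and 2 mM L-glutamine. Cells incubated with 0.5 μCi of labeled precursor: [methyl-3H]thymidine for DNA, [5,6-3H]uridine (40 Ci/mmol) for RNA, L-[4,5-3H]leucine (56 Ci/mmol) for protein. Synthesis rate taken as precursor uptake into cold TCA-insoluble material.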

HeLa [4] = assay: Inhibition of macromolecular synthesis in HeLa cells assayed by the incorporation of radioactive thymidine into DNA; assay type: functional, cell-based; details: Homo sapiens; procedure, shortened: as §2
[5] = Compound was evaluated for its half-life when nucleophile was added in solution buffered at pH 7.2 in the presence of glutathione; assay type: ADME; details: buffered solution with added nucleophile (glutathione); procedure, shortened: as §1
HeLa [6] = assay: Inhibition of macromolecular synthesis in HeLa cells assayed by the incorporation of radioactive uridine into RNA; assay type: functional, cell-based; details: Homo sapiens; procedure, shortened: as §2

Row | SMILES | half-life [1] [h] | IC50 (HeLa [2]) [µM] | IC50 (HeLa [3]) [µM] | IC50 (HeLa [4]) [µM] | half-life [5] [min] | IC50 (HeLa [6]) [µM]
1 | Nc1ncnc2c1ncn2/C=C/C=O | 15 | 2 | > 100 | 30 | 2.1 | > 100
2 | Cc1cn([C@H]2C[C@H](O)[C@@H](CO)O2)c(=O)n(/C=C/CO)c1=O |  | 60 | > 100 | 5 |  | 5
3 | Cc1cn(/C=C/C#N)c(=O)[nH]c1=O |  |  | > 100 | > 100 |  | > 100
4 | O=C/C=C/n1cc(CO)c(=O)[nH]c1=O |  |  | > 100 | > 100 |  | > 100
5 | CC(=O)/C=C/n1cc(C)c(=O)[nH]c1=O |  |  | > 100 | > 100 |  | > 100
6 | O=C/C=C/n1c(=O)ccn([C@H]2C[C@H](O)[C@@H](CO)O2)c1=O |  | 1 | 15 | 0.8 |  | 15
7 | O=C/C=C/n1ccc(=O)[nH]c1=O |  | 4 | 30 | 30 |  | 30
8 | Cc1cn(/C=C/C=N/O)c(=O)[nH]c1=O |  |  | > 100 | > 100 |  | > 100
9 | O=C/C=C/n1c(=O)ccn(C2O[C@H](CO)[C@@H](O)[C@H]2O)c1=O (stereo partly drawn) |  | 9 | > 100 | 10 |  | 3
10 | O=C/C=C/n1cc(C(F)(F)F)c(=O)[nH]c1=O |  |  | 80 | 60 |  | > 100
11 | Cc1cn(/C=C/C=O)c(=O)[nH]c1=O | 18 | 1 | 25 | 23 | 3.5 | 100
12 | O=C/C=C/n1cc(F)c(=O)[nH]c1=O |  | 3 | 40 | 60 |  | 90
13 | O=C/C=C/n1c(=O)c(I)cn([C@H]2C[C@H](O)[C@@H](CO)O2)c1=O |  | 20 | 15 | 0.3 |  | 80
14 | Nc1ccn(/C=C/C=O)c(=O)n1 |  | 15 | > 100 | > 100 |  | > 100
15 | CC(=O)/C=C/n1c(=O)ccn([C@H]2C[C@H](O)[C@@H](CO)O2)c1=O |  | 6 | > 100 | 1.5 |  | 6
16 | Cc1cn([C@H]2C[C@H](O)[C@@H](CO)O2)c(=O)n(/C=C/C=O)c1=O | 25 | 1 | 15 | 0.5 | 8 | 20
17 | Cc1cn(C)c(=O)n(/C=C/C=O)c1=O |  | 3 | 15 | 10 |  | 15
18 | Cc1cn([C@@H]2O[C@H](CO)[C@@H](O)[C@@H]2O)c(=O)n(/C=C/C=O)c1=O |  | 40 | > 100 | 40 |  | 100
19 | Nc1nc(O)c2ncn(/C=C/C=O)c2n1 |  | 24 | > 100 | > 100 |  | 50
20 | Cc1cn([C@@H]2O[C@H](CO)[C@@H](O)[C@H]2O)c(=O)n(/C=C/C=O)c1=O |  |  | > 100 | > 100 |  | 100
21 | Cc1cn(COCCO)c(=O)n(/C=C/C=O)c1=O |  | 6 | 20 | 20 |  | 20
22 | CCOC(=O)/C=C/n1cnc2c(N)ncnc21 |  |  | 100 | 60 |  | 100
23 | N#C/C=C/n1c(=O)ccn([C@H]2C[C@H](O)[C@@H](CO)O2)c1=O |  |  | > 100 | 100 |  | 100
24 | Cc1cn(/C=C/CO)c(=O)[nH]c1=O |  |  | > 100 | > 100 |  | > 100
